According to ChEMBL document CHEMBL1255546, “Discovery of potent and selective histamine H3 receptor inverse agonists based on the 3,4-dihydro-2H-pyrazino[1,2-a]indol-1-one scaffold” (Bioorg Med Chem Lett, 2010):
Active and inactive are the calls of the source. The calls are words filed in the database; no cut-off is given here.

How the values were obtained:
[1] = target: Histamine H2 receptor (Homo sapiens) (UniProt P25021); test: Displacement of [3H]-tiotidine from human histamine H2 receptor; design: concentration or dose not given beside the values; settings: concentration not given here
Summary of the method: (§1)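 Radioligand displacement assays, single determination (n = 1) each: [3H]-mepyramine at H1, [3H]-tiotidine at H2, [3H]-histamine at H4.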

Histamine H3 receptor [2] = target: T1, Histamine H3 receptor (Homo sapiens, UniProt Q9Y5N1); test: Displacement of [3H]-RAMH from human histamine H3 receptor
Histamine H3 receptor [3] = target: T1, Histamine H3 receptor; test: Inverse agonist activity at human recombinant histamine H3 receptor assessed as effect on [35S]GTPgammaS binding; format: functional
[4] = target: Histamine H1 receptor (Homo sapiens) (UniProt P35367); test: Displacement of [3H]-mepyramine from human histamine H1 receptor; design: concentration or dose not given beside the values; settings: concentration not given here; summary of the method: as §1
[5] = target: Histamine H4 receptor (Homo sapiens) (UniProt Q9H3N8); test: Displacement of [3H]-histamine from human histamine H4 receptor; design: concentration or dose not given beside the values; settings: concentration not given here; summary of the method: as §1
Cytochrome P450 2D6 = Cytochrome P450 2D6 (Homo sapiens, UniProt P10635); test: Inhibition of CYP2D6; format: ADME
Cytochrome P450 2C9 = Cytochrome P450 2C9 (Homo sapiens, UniProt P11712); test: Inhibition of CYP2C9; format: ADME
Cytochrome P450 3A4 = Cytochrome P450 3A4 (Homo sapiens, UniProt P08684); test: Inhibition of CYP3A4; format: ADME
[6] = Lipophilicity, log D of the compound at pH 7.4; format: physicochemical; settings: buffer
[7] = Intrinsic clearance in rat liver microsomes; format: ADME, Microsome
[8] = Aqueous solubility of the compound in 0.05 M phosphate buffer at pH 6.5; format: physicochemical
[9] = Intrinsic clearance in human liver microsomes; format: ADME, Microsome
Rattus norvegicus [10] = test: Toxicity in rat assessed as change in behavioral effect at 10 mg/kg, po measured for 1 hr; format: organism-based; design: dose 10 mg/kg, route oral; settings: in vivo
Histamine H3 receptor [11] = target: T2, Histamine H3 receptor (Rattus norvegicus, UniProt Q9QYN8); test: Inverse agonist activity at rat histamine H3 receptor; format: functional
Rattus norvegicus [12] = test: Inhibition of water intake in rat dipsogenia model at 10 mg/kg, po; format: functional, organism-based; design: dose 10 mg/kg
Rattus norvegicus [13] = test: Inhibition of (R)-alpha-methyl histamine-induced increased water intake in rat dipsogenia model at 10 mg/kg, po; format: functional
Histamine H3 receptor [14] = target: T2, Histamine H3 receptor; test: Binding affinity to rat histamine H3 receptor

T1 sequence (Q9Y5N1 whole entry): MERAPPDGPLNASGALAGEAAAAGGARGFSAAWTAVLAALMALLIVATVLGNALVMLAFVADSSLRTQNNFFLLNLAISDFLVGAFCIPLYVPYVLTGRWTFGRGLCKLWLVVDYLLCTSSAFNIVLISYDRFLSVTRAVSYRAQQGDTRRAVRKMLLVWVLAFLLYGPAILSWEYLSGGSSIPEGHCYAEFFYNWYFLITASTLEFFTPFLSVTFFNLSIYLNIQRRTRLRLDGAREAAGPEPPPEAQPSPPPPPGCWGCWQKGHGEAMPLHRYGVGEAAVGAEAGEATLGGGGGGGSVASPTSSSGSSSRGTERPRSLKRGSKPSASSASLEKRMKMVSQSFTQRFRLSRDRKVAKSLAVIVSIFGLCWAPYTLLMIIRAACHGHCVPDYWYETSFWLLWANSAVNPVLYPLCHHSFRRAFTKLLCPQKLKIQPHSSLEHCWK
Sequence of Cytochrome P450 3A4 (P08684 whole entry): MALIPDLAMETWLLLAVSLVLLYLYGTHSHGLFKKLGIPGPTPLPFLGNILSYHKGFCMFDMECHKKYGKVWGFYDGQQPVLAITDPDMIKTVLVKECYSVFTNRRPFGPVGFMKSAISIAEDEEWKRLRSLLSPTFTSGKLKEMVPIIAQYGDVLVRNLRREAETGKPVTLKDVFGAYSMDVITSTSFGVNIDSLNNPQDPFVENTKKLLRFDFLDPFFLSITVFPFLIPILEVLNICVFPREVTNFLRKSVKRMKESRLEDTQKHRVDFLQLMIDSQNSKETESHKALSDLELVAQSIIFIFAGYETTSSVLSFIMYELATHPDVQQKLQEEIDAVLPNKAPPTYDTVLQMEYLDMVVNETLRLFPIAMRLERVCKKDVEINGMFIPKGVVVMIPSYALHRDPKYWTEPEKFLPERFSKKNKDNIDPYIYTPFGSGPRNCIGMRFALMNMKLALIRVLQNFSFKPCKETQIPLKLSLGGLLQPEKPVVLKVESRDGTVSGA
Sequence of Histamine H4 receptor (Homo sapiens) (Q9H3N8 whole entry): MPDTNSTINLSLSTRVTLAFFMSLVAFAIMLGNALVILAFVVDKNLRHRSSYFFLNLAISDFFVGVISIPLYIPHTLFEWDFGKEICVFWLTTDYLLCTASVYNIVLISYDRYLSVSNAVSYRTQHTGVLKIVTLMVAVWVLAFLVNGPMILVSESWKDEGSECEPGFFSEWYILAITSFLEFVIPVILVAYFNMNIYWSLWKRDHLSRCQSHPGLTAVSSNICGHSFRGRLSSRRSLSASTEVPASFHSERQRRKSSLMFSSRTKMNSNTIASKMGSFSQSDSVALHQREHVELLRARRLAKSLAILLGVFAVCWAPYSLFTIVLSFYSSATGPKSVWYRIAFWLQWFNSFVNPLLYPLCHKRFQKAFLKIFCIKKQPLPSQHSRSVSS
Sequence of Histamine H1 receptor (Homo sapiens) (P35367 whole entry): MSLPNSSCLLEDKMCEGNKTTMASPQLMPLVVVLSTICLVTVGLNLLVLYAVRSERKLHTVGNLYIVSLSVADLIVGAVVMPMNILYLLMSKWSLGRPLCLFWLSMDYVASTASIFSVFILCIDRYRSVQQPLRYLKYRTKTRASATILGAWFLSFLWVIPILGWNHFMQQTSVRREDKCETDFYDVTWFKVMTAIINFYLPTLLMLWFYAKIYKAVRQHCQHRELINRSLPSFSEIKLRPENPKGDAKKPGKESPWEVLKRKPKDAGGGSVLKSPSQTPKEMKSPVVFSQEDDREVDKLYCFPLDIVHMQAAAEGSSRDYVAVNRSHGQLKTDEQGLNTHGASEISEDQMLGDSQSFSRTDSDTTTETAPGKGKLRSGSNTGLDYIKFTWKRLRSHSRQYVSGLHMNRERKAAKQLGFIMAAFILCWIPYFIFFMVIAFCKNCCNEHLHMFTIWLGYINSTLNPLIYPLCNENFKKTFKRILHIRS
Sequence of Cytochrome P450 2C9 (P11712 whole entry): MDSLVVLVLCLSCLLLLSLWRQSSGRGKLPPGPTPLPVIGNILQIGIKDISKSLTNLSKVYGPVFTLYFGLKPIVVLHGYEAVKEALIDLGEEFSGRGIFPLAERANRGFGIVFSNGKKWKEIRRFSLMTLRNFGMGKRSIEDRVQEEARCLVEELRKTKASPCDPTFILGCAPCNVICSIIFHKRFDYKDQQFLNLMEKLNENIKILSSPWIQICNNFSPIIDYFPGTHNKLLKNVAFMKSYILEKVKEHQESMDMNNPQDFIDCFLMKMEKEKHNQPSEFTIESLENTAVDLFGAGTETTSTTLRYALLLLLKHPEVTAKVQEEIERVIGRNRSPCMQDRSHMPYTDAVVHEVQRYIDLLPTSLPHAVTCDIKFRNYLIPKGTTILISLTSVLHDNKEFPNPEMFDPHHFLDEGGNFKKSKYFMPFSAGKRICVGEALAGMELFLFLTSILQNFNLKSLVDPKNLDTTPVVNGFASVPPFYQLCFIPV
Sequence of Histamine H2 receptor (Homo sapiens) (P25021 whole entry): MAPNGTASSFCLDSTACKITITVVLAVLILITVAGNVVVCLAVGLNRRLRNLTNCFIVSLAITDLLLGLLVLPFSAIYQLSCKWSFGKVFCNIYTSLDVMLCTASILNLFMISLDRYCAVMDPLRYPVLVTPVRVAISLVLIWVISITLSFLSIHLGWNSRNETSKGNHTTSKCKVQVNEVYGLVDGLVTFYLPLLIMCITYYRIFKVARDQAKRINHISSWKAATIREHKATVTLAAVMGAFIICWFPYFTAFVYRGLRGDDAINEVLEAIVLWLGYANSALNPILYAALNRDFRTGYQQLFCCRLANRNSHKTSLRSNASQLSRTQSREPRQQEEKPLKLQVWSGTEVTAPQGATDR
Sequence of Cytochrome P450 2D6 (P10635 whole entry): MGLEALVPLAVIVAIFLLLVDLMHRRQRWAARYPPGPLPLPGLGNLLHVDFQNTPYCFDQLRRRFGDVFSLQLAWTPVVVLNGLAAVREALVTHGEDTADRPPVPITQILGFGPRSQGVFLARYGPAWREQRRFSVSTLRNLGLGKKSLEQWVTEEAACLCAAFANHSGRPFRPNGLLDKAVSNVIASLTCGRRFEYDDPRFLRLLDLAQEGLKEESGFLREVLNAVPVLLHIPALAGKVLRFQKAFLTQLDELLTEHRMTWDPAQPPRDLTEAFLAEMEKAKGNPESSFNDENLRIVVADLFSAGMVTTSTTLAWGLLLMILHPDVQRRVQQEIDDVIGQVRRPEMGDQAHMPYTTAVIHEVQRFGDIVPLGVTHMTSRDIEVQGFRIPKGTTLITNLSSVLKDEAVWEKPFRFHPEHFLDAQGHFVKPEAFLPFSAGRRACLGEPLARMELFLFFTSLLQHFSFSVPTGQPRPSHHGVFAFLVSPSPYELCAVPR
T2 sequence (Q9QYN8 whole entry): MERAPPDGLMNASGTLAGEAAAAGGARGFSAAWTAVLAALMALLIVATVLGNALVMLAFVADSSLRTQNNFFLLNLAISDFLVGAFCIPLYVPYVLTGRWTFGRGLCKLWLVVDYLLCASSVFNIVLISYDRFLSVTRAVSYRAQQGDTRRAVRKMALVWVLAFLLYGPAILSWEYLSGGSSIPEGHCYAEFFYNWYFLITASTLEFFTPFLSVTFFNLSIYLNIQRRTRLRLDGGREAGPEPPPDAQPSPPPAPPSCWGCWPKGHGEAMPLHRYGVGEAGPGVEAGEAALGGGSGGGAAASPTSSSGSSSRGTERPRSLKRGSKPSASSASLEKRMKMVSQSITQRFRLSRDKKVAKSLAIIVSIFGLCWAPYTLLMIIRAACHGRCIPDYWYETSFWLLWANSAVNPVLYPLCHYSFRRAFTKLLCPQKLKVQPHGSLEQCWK

C[C@H]1CCCN1CCCOc1ccc2c(c1)cc1n2CCNC1=O
inhibition [1]: 10%
Ki (Histamine H3 receptor [2]): 21 nM
EC50 (Histamine H3 receptor [3]): 140 nM
inhibition [4]: 11%
inhibition [5]: 4%

CC(C)N1CCC(Oc2ccc3c(c2)cc2n3CCN(Cc3cccc(F)c3)C2=O)CC1
inhibition [1]: 21%
Ki (Histamine H3 receptor [2]): 14 nM
EC50 (Histamine H3 receptor [3]): 23 nM
inhibition [4]: 24%
inhibition [5]: 4%

C[C@@H]1CCCN1CCCOc1ccc2c(c1)cc1n2CCNC1=O
inhibition [1]: 4%
Ki (Histamine H3 receptor [2]): 7 nM
IC50 (Cytochrome P450 2D6): > 50000 nM
EC50 (Histamine H3 receptor [3]): 4 nM
inhibition [4]: 13%
IC50 (Cytochrome P450 2C9): > 50000 nM
IC50 (Cytochrome P450 3A4): > 50000 nM
logD [6]: 0.13
microsomal CLint [7]: 37 µL/min/mg
inhibition [5]: -4%
solubility [8]: > 436 µg/mL

CC(C)N1CCC(Oc2ccc3c(c2)cc2n3CCCNC2=O)CC1
inhibition [1]: 9%
Ki (Histamine H3 receptor [2]): 17 nM
IC50 (Cytochrome P450 2D6): > 50000 nM
EC50 (Histamine H3 receptor [3]): 26 nM
inhibition [4]: 3%
IC50 (Cytochrome P450 2C9): > 50000 nM
IC50 (Cytochrome P450 3A4): > 50000 nM
logD [6]: 0.07
microsomal CLint [7]: 28 µL/min/mg
inhibition [5]: -3%
solubility [8]: > 455 µg/mL

CC(C)N1CCC(Oc2ccc3c(c2)cc2n3CCN(C(C)C)C2=O)CC1
inhibition [1]: -2%
Ki (Histamine H3 receptor [2]): 27 nM
EC50 (Histamine H3 receptor [3]): 25 nM
inhibition [4]: -6%
inhibition [5]: -6%

CC(C)N1CCC(Oc2ccc3c(c2)cc2n3CCCN(CC3CC3)C2=O)CC1
inhibition [1]: 15%
EC50 (Histamine H3 receptor [3]): 36 nM
inhibition [4]: 5%
inhibition [5]: -7%

CC(C)N1CCC(Oc2ccc3c(c2)cc2n3[C@H](C)CNC2=O)CC1
inhibition [1]: 10%
Ki (Histamine H3 receptor [2]): 26 nM
IC50 (Cytochrome P450 2D6): 22000 nM
EC50 (Histamine H3 receptor [3]): 29 nM
inhibition [4]: -4%
IC50 (Cytochrome P450 2C9): > 50000 nM
IC50 (Cytochrome P450 3A4): > 50000 nM
logD [6]: 0.23
microsomal CLint [7]: 29 µL/min/mg
inhibition [5]: 9%
solubility [8]: > 455 µg/mL

CC(C)N1CCC(Oc2ccc3c(c2)cc2n3CCNC2=O)CC1
Ki (Histamine H3 receptor [2]): 25 nM
IC50 (Cytochrome P450 2D6): 4000 nM
microsomal CLint [9]: 1 µL/min/mg
EC50 (Histamine H3 receptor [3]): 38 nM
inhibition [4]: 1%
IC50 (Cytochrome P450 2C9): > 50000 nM
IC50 (Cytochrome P450 3A4): > 50000 nM
logD [6]: -0.05
microsomal CLint [7]: 70 µL/min/mg
inhibition [5]: 6%
solubility [8]: > 436 µg/mL

CC(C)N1CCC(Oc2ccc3c(c2)cc2n3CCN(CC3CC3)C2=O)CC1
inhibition [1]: 6%
Ki (Histamine H3 receptor [2]): 9 nM
IC50 (Cytochrome P450 2D6): > 50000 nM
microsomal CLint [9]: 14 µL/min/mg
EC50 (Histamine H3 receptor [3]): 28 nM
IC50 (Cytochrome P450 2C9): > 50000 nM
IC50 (Cytochrome P450 3A4): > 50000 nM
logD [6]: 1.09
microsomal CLint [7]: 9 µL/min/mg
inhibition [5]: 7%
solubility [8]: > 508 µg/mL

O=C1NCCn2c1cc1cc(OC3CCN(CC4CC4)CC3)ccc12
inhibition [1]: 9%
Ki (Histamine H3 receptor [2]): 129 nM
inhibition [4]: -4%
inhibition [5]: 3%

CC(C)N1CCC(Oc2cc3cc4n(c3cc2Br)[C@@H](C)CNC4=O)CC1
inhibition [1]: 18%
Ki (Histamine H3 receptor [2]): 4 nM
IC50 (Cytochrome P450 2D6): > 50000 nM
microsomal CLint [9]: 1 µL/min/mg
EC50 (Histamine H3 receptor [3]): 4 nM
IC50 (Cytochrome P450 2C9): > 50000 nM
IC50 (Cytochrome P450 3A4): > 50000 nM
logD [6]: 1.13
microsomal CLint [7]: 12 µL/min/mg
inhibition [5]: -10%
solubility [8]: > 526 µg/mL

CC(C)N1CCC(Oc2ccc3c(c2)cc2n3CCN(Cc3ccncc3)C2=O)CC1
Ki (Histamine H3 receptor [2]): 5 nM
IC50 (Cytochrome P450 2D6): > 50000 nM
microsomal CLint [9]: 8 µL/min/mg
EC50 (Histamine H3 receptor [3]): 12 nM
inhibition [4]: 4%
IC50 (Cytochrome P450 2C9): > 50000 nM
IC50 (Cytochrome P450 3A4): 6000 nM
logD [6]: 0.64
microsomal CLint [7]: 27 µL/min/mg
inhibition [5]: 3%
solubility [8]: > 456 µg/mL

O=C1NCCn2c1cc1cc(OCCCN3CCCCC3)ccc12
inhibition [1]: 45%
Ki (Histamine H3 receptor [2]): 18 nM
EC50 (Histamine H3 receptor [3]): 74 nM
inhibition [4]: 33%
inhibition [5]: 8%

CC(C)N1CCC(Oc2ccc3c(c2)cc2n3C[C@@H](C)N(CC3CC3)C2=O)CC1
Activity (Rattus norvegicus [10]): Non-toxic
inhibition [1]: 8%
Ki (Histamine H3 receptor [2]): 5 nM
IC50 (Cytochrome P450 2D6): > 50000 nM
EC50 (Histamine H3 receptor [11]): 18 nM
microsomal CLint [9]: 6 µL/min/mg
EC50 (Histamine H3 receptor [3]): 18 nM
inhibition [4]: 3%
inhibition (Rattus norvegicus [12]): inactive
IC50 (Cytochrome P450 2C9): > 50000 nM
IC50 (Cytochrome P450 3A4): > 50000 nM
inhibition in vivo at 10 mg/kg (Rattus norvegicus [13]): 64%
Ki (Histamine H3 receptor [14]): 12 nM
logD [6]: 1.4
microsomal CLint [7]: 10 µL/min/mg
inhibition [5]: 12%
solubility [8]: > 441 µg/mL

CC(C)N1CCC(Oc2ccc3c(c2)cc2n3CCN(CCO)C2=O)CC1
inhibition [1]: 14%
Ki (Histamine H3 receptor [2]): 46 nM
IC50 (Cytochrome P450 2D6): 900 nM
microsomal CLint [9]: 9 µL/min/mg
EC50 (Histamine H3 receptor [3]): 56 nM
inhibition [4]: -1%
IC50 (Cytochrome P450 2C9): > 50000 nM
IC50 (Cytochrome P450 3A4): > 50000 nM
logD [6]: -0.25
microsomal CLint [7]: 11 µL/min/mg
inhibition [5]: -5%
solubility [8]: > 406 µg/mL
